Published values from different studies.
Protocols differ between the studies behind these lines.
Target: Cytoplasmic tyrosine-protein kinase BMX (BMX, Homo sapiens, UniProt P51813)
One construct used (P51813 1-675): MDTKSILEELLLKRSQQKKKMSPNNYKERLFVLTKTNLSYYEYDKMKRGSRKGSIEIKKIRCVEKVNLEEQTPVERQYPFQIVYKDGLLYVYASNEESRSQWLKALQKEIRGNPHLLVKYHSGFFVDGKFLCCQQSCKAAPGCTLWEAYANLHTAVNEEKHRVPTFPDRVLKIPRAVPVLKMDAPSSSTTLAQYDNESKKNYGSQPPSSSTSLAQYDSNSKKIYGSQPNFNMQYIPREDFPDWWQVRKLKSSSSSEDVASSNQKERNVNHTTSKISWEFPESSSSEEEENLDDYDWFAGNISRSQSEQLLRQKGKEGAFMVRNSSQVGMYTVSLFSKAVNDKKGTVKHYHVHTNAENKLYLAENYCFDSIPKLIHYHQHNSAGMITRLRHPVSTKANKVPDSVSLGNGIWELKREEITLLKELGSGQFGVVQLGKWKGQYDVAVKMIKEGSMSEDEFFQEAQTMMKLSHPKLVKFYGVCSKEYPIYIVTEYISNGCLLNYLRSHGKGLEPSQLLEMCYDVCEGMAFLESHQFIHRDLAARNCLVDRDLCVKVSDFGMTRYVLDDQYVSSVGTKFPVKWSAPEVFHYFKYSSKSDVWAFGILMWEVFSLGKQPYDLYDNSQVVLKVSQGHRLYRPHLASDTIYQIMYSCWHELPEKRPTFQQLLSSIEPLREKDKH

SMILES | observed | technique | tested at | remaining binding [%]
CN(C)c1nccc(-c2cnn3ncccc23)n1 | binding |  | 1 µM | 87
C=CC(=O)N1CCC(C(=O)NCC(=O)N2CCN(c3nc(-c4cnc(N)nc4C(F)F)nc(N4CCOCC4)n3)CC2)CC1 | binding | competition with immobilised ligand | 1 µM | 99
O=C(c1ccc(Nc2ncc(Cl)c(-c3ccc(Cl)s3)n2)cc1)N1CCC(N2CCCC2)CC1 | binding | competition with immobilised ligand | 1 µM | 79
O=C(Nc1c[nH]nc1C(=O)NC1CCNCC1)c1cc(F)cc(F)c1 | binding | competition with immobilised ligand | 1 µM | 100
COc1ncc2cc3ccccc3nc2c1C#N | cell-free assay | competition with immobilised ligand | 5 µM | 99
O=C(NCCCN1CCOCC1)c1ccc(Nc2nccc(-c3cc4ccccc4s3)n2)cc1 | binding | competition with immobilised ligand | 1 µM | 100
COc1ccnn2ncc(-c3ccnc(N(C)C)n3)c12 | binding |  | 1 µM | 100
CCC(=N\O)/C(C)=C/c1ccc(F)cc1 | cell-free assay | competition with immobilised ligand | 1 µM | 83
C[C@H]1CCN(c2nccc(-c3cnn4ncccc34)n2)C1 | binding |  | 1 µM | 84
O=C(N1CCS(=O)(=O)CC1)N1C[C@H](c2ccc(OC(F)(F)F)cc2)C[C@H](c2nc(C3CC3)no2)C1 | cell-free assay | competition with immobilised ligand | 1 µM | 100
COc1cnc(Nc2cccc(S(N)(=O)=O)c2)nc1N1CCN(c2ccccc2)CC1 | binding | competition with immobilised ligand | 1 µM | 93
FC(F)(F)Oc1cccc(-c2cnc3ccc(-c4ccncc4)nn23)c1 | cell-free assay | competition with immobilised ligand | 5 µM | 86
Cc1cnc(Nc2ccc(C(=O)N3CCC(N4CCCC4)CC3)cc2)nc1-c1cc2ccccc2s1 | binding | competition with immobilised ligand | 1 µM | 75
COc1ccc2cc(OCC3(C(=O)O)CN(C(=O)c4ccc(F)cc4)C3)ccc2c1 | cell-free assay | competition with immobilised ligand | 1 µM | 87
N[C@@H]1CCN(c2nccc(-c3cnn4ncccc34)n2)C1 | binding |  | 1 µM | 97
CO[C@@H](C)c1c(Nc2ccc([C@H](N(C)C(=O)C3CCS(=O)(=O)CC3)C(F)(F)F)cc2)cnc2cc(Cl)nn12 | cell-free assay | competition with immobilised ligand | 1 µM | 99
CN(c1nccc(-c2cnn3ncccc23)n1)C1CC1 | binding |  | 1 µM | 82
O=C(O)[C@H]1[C@H](Cn2nnc3ccccc3c2=O)CC[C@@H]1C(=O)c1ccc(OCCC2CCOCC2)cc1 | cell-free assay | competition with immobilised ligand | 1 µM | 92
CC1CCCN1c1nccc(-c2cnn3ncccc23)n1 (stereo not drawn) | binding |  | 1 µM | 94
C[C@H](c1cccc(C#N)c1)n1cc(Cl)cc(C(N)=O)c1=N | cell-free assay | competition with immobilised ligand | 1 µM | 77
CCN1CCN(Cc2ccc(C(=O)Nc3ccc(C)c(Oc4ccc5c(c4)CC(=O)N5)c3)cc2C(F)(F)F)CC1 | binding | competition with immobilised ligand | 1 µM | 88
